Measurements from ChEMBL document CHEMBL4725348, “Rational Design and Evaluation of 6-(Pyrimidin-2-ylamino)-3,4-dihydroquinoxalin-2(1H)-ones as Polypharmacological Inhibitors of BET and Kinases” (J Med Chem, 2020).
pIC50: −log10 of the molar value. Values belong to the compound of their own block, whether it stands above or below them.

Assays:
[1] = target: T1, Bromodomain-containing protein 4 (Homo sapiens, UniProt O60885); experiment: Inhibition of His6-tagged BRD4 bromodomain 1 (unknown origin) expressed in Escherichia coli Bl21(DE3) cells at 1 uM incubated for 4 hrs by FP assay relative to control
Method in brief: (§1)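 Fluorescence polarization. Purified bromodomain (His6 tag removed with TEV, size-exclusion purified) equilibrated with fluorescent ligand. Compound or DMSO (2‰ final) then added and left 4 h at room temperature in the dark. Anisotropy read at ex 485/em 530 nm. IC50 values are means of at least two independent experiments; single-point inhibition tested at the listed concentration.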

[2] = target: T2, Cyclin-dependent kinase 9 (Homo sapiens, UniProt P50750); experiment: Inhibition of human CDK9 by mobility shift assay relative to control
Method in brief: (§2)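 Recombinant CDK9 incubated with compound and CTD3 peptide substrate. Activity read by Caliper mobility-shift; Dinaciclib served as positive control. IC50 values are means of at least two independent experiments.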

[3] = target: T1, Bromodomain-containing protein 4; experiment: Inhibition of His6-tagged BRD4 bromodomain 1 (unknown origin) expressed in Escherichia coli Bl21(DE3) cells incubated for 4 hrs by FP assay; method in brief: as §1
[4] = target: Phosphatidylinositol 4,5-bisphosphate 3-kinase catalytic subunit alpha isoform (Homo sapiens) (UniProt P42336); experiment: Inhibition PI3Kalpha (unknown origin) at 100 nM relative to control
[5] = target: T3, Aurora kinase A (Homo sapiens) (UniProt O14965); experiment: Inhibition AuroraA (unknown origin) at 1 uM relative to control
T3 sequence (whole entry): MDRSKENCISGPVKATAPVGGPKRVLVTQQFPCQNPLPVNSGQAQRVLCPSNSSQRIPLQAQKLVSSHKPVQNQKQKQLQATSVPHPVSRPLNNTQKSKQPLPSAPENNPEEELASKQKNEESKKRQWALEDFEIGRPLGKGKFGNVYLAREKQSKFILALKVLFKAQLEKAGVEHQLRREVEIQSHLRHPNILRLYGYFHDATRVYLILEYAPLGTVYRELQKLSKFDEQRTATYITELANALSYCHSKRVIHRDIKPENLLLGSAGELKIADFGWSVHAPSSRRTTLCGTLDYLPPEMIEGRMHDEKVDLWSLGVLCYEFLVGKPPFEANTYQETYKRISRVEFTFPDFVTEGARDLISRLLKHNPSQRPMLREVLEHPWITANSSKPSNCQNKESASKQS

[6] = target: T2, Cyclin-dependent kinase 9; experiment: Inhibition of human CDK9 at 1 uM by mobility shift assay relative to control; method in brief: as §2
[7] = target: Cyclin-dependent kinase 6 (Homo sapiens) (UniProt Q00534); experiment: Inhibition of CDK6 (unknown origin) at 1 uM relative to control
[8] = target: Cyclin-dependent kinase 6 (Homo sapiens) (UniProt Q00534); experiment: Inhibition of CDK6 (unknown origin) at 100 nM relative to control
[9] = target: T3, Aurora kinase A (Homo sapiens); experiment: Inhibition AuroraA (unknown origin) at 100 nM relative to control
[10] = target: T2, Cyclin-dependent kinase 9; experiment: Inhibition of human CDK9 at 100 nM by mobility shift assay relative to control; method in brief: as §2
[11] = target: Phosphatidylinositol 4,5-bisphosphate 3-kinase catalytic subunit alpha isoform (Homo sapiens) (UniProt P42336); experiment: Inhibition PI3Kalpha (unknown origin) at 1 uM relative to control
[12] = target: ALK tyrosine kinase receptor (Homo sapiens, UniProt Q9UM73); experiment: Inhibition of ALK (unknown origin)
[13] = target: T1, Bromodomain-containing protein 4; experiment: Inhibition of His6-tagged BRD4 bromodomain 1 (unknown origin) expressed in Escherichia coli Bl21(DE3) cells at 10 uM incubated for 4 hrs by FP assay relative to control; method in brief: as §1
[14] = target: T2, Cyclin-dependent kinase 9; experiment: Inhibition of CDK9 in human HCT-116 cells assessed as reduction in phosphorylation of […] protein expression at 50 to 500 nM after 24 hrs by Western blot analysis; type: cell-based; conditions: dose nM 50-500, time 24.0 hrs
Method in brief: (§3)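 HCT-116 cells plated 24 h, then treated 24 h at 0, 50, 100, 250 or 500 nM. Lysates immunoblotted for p-AR and p-RNA Pol II CTD with GAPDH as loading control; bands quantified and normalized.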

[15] = target: T2, Cyclin-dependent kinase 9; experiment: Inhibition of CDK9 in human HCT-116 cells assessed as reduction in phosphorylation of AR protein expression at 50 to 500 nM after 24 hrs by Western blot analysis; type: cell-based; conditions: dose nM 50-500, time 24.0 hrs; method in brief: as §3

T2 sequence (P50750 whole entry): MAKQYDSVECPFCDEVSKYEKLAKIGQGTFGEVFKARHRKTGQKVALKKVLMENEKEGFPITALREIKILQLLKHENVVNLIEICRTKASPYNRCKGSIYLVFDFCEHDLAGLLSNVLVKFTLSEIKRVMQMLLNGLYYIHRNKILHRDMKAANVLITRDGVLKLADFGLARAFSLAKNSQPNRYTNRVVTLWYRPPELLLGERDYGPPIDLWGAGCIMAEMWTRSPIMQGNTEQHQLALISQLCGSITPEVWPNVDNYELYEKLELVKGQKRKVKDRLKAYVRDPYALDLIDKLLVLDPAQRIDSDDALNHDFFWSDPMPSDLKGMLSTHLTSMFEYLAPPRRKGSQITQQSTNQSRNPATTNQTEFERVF
Sequence of Phosphatidylinositol 4,5-bisphosphate 3-kinase catalytic subunit alpha isoform (Homo sapiens) (P42336 whole entry, canonical isoform): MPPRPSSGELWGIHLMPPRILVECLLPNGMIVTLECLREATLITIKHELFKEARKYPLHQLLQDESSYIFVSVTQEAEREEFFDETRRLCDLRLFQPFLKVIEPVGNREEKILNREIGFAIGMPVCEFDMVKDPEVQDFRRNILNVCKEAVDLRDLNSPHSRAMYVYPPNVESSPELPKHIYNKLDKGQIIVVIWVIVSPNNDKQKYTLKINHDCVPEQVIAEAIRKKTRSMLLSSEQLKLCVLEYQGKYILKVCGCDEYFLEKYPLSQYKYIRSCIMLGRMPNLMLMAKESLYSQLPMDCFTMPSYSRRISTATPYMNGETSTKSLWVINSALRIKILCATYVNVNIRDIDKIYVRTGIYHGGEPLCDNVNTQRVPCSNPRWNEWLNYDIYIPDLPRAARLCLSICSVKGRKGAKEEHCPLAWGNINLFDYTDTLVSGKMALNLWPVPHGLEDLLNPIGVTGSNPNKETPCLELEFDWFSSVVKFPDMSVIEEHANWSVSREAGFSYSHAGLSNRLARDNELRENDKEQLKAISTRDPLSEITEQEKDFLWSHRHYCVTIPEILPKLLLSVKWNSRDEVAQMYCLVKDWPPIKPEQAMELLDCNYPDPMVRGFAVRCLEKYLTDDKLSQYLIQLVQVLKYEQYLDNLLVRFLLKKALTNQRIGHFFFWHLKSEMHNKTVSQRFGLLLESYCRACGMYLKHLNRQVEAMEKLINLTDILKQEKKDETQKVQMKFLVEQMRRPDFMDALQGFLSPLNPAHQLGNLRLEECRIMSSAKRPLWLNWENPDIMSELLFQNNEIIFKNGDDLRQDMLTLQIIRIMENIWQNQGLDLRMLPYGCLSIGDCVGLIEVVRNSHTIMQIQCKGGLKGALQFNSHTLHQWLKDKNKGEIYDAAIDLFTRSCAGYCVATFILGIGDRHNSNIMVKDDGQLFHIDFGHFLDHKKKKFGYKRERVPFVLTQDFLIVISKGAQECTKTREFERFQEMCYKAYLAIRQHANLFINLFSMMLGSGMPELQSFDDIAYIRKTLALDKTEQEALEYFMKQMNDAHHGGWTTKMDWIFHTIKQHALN
Sequence of Cyclin-dependent kinase 6 (Homo sapiens) (Q00534 whole entry): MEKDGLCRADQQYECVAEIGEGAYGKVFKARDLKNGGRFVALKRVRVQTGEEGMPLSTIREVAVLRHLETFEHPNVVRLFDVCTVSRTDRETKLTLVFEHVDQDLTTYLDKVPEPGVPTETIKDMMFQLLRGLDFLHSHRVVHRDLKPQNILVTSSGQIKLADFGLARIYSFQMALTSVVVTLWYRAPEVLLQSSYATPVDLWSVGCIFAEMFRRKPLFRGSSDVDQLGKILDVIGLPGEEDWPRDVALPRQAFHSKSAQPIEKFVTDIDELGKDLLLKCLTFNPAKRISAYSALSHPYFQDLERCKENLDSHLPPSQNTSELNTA
Sequence of ALK tyrosine kinase receptor (Q9UM73 whole entry): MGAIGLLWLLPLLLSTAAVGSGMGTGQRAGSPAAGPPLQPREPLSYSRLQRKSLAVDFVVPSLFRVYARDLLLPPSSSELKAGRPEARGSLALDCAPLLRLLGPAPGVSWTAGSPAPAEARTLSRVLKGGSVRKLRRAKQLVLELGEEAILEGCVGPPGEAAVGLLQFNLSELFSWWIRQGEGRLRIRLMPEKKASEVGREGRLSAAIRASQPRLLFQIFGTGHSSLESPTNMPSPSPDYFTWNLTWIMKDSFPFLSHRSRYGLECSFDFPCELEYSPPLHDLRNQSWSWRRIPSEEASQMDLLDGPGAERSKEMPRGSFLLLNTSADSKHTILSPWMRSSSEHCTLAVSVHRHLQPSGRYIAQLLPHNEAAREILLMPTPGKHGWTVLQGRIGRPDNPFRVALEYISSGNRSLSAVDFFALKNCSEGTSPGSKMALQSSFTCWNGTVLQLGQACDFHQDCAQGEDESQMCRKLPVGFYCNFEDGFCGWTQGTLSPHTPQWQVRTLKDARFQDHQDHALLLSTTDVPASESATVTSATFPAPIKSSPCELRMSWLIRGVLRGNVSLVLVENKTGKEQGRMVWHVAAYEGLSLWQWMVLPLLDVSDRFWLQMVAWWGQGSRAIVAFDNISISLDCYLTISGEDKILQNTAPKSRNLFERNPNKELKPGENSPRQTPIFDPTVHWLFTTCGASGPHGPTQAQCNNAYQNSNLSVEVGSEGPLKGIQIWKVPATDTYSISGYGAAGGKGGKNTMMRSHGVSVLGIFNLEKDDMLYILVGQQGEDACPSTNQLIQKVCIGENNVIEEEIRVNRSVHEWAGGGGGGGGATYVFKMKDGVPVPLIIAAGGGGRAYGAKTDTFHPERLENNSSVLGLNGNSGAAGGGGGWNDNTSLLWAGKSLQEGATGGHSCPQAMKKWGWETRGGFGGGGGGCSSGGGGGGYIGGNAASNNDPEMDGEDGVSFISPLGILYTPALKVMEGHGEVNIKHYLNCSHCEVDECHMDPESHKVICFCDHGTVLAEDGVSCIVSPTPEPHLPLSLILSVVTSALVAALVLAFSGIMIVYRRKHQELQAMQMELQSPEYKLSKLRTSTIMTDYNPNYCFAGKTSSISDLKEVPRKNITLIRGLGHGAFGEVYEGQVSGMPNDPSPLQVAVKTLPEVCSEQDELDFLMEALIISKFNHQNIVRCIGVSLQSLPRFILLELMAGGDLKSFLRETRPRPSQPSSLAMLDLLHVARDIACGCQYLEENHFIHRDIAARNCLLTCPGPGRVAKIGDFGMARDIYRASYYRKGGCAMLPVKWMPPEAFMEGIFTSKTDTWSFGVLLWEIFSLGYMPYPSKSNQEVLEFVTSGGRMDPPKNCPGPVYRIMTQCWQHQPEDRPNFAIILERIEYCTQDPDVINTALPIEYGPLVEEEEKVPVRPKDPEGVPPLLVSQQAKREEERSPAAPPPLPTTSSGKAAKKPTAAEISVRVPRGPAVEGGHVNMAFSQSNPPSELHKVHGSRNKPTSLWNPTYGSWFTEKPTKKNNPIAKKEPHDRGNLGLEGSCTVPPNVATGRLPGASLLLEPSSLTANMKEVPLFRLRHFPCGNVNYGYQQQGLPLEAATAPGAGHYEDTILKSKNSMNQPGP

Compound: Cc1noc(C)c1-c1cccc(Nc2nccc(-c3ccccc3)n2)c1
inhibition [1]: 2.2%

Compound: CC(C)N1c2cc(Nc3nccc(-c4ccccc4)n3)ccc2N(C)C(=O)[C@H]1C
inhibition [4]: 0% | inhibition [6]: 102% | inhibition [7]: 4.8% | pIC50 [3]: 6.71 | inhibition [8]: -0.8% | inhibition [9]: 10.6% | inhibition [10]: 83.4% | inhibition [11]: 22.9%

Compound: CC(C)N1c2cc(Nc3ncc(Cl)c(-c4cncc5ccccc45)n3)ccc2N(C)C(=O)[C@H]1C
pIC50 [2]: 7.64 | pIC50 [3]: 7.24

Compound: Cc1ccc(N)cc1-c1ccnc(Nc2ccc3c(c2)N(C(C)C)[C@H](C)C(=O)N3C)n1
pIC50 [2]: 6.82 | pIC50 [3]: 6.63

Compound: CC(C)N1c2cc(Nc3nccc(-c4cccc5[nH]ccc45)n3)ccc2N(C)C(=O)[C@H]1C
pIC50 [2]: 7.86 | pIC50 [3]: 6.54

Compound: CC(C)N1c2cc(Nc3nccc(-c4cccc(N)c4)n3)ccc2N(C)C(=O)[C@H]1C
pIC50 [2]: 8.23 | pIC50 [3]: 6.92

Compound: Cc1ccc(-c2ccnc(Nc3ccc4c(c3)N(C(C)C)[C@H](C)C(=O)N4C)n2)cc1
pIC50 [2]: 6.31 | pIC50 [3]: 5.23

Compound: CC(C)N1c2cc(Nc3nccc(-c4cccc5ncccc45)n3)ccc2N(C)C(=O)[C@H]1C
pIC50 [2]: 7.09 | pIC50 [3]: 7.82

Compound: CCNc1cccc(-c2ccnc(Nc3ccc4c(c3)N(C(C)C)[C@H](C)C(=O)N4C)n2)c1
pIC50 [2]: 7.42 | pIC50 [3]: 6.50

Compound: COc1cccc(-c2ccnc(Nc3ccc4c(c3)N(C(C)C)[C@H](C)C(=O)N4C)n2)c1
pIC50 [2]: 6.90 | pIC50 [3]: 6.02

Compound: CC(C)N1c2cc(Nc3cccc(-c4cccc(C#N)c4)c3)ccc2N(C)C(=O)[C@H]1C
inhibition [4]: -0.1% | inhibition [5]: -1.8% | inhibition [6]: -4.1% | inhibition [7]: -3.3% | pIC50 [3]: 6.18 | inhibition [8]: 2.3% | inhibition [9]: -3% | inhibition [10]: 2% | inhibition [11]: 5.2%

Compound: CC(C)N1c2cc(Nc3ncc(F)c(-c4cncc5ccccc45)n3)ccc2N(C)C(=O)[C@H]1C
pIC50 [2]: 7.62 | pIC50 [3]: 7.09

Compound: CC(C)N1c2cc(Nc3nccc(-c4cccc5nn(C)cc45)n3)ccc2N(C)C(=O)[C@H]1C
pIC50 [2]: 6.96 | pIC50 [3]: 6.78

Compound: CC(C)Nc1cccc(-c2ccnc(Nc3ccc4c(c3)N(C(C)C)[C@H](C)C(=O)N4C)n2)c1
pIC50 [2]: 7.29 | pIC50 [3]: 6.57

Compound: Cc1cc(F)ccc1-c1ccnc(Nc2ccc3c(c2)N(C(C)C)[C@H](C)C(=O)N3C)n1
pIC50 [2]: 6.24 | pIC50 [3]: 6.81

Compound: CC(C)N1c2cc(Nc3nccc(-c4ccnc5ccccc45)n3)ccc2N(C)C(=O)[C@H]1C
pIC50 [2]: 7.70 | pIC50 [3]: 7.60

Compound: CNc1cccc(-c2ccnc(Nc3ccc4c(c3)N(C(C)C)[C@H](C)C(=O)N4C)n2)c1
pIC50 [2]: 7.66 | pIC50 [3]: 6.76

More lines, now with the values ahead:

pIC50 [2]: 7.00 | pIC50 [3]: 7.72
Compound: Cc1cnc(Nc2ccc3c(c2)N(C(C)C)[C@H](C)C(=O)N3C)nc1-c1cncc2ccccc12

inhibition [4]: -2.1% | inhibition [5]: 86.8% | inhibition [6]: 104% | inhibition [7]: 8.1% | pIC50 [3]: 6.32 | inhibition [8]: 2.3% | inhibition [9]: 37.4% | inhibition [10]: 67.9% | inhibition [11]: 0.1%
Compound: COc1ccccc1-c1ccnc(Nc2ccc3c(c2)N(C(C)C)[C@H](C)C(=O)N3C)n1

pIC50 [2]: 6.74 | pIC50 [3]: 6.94
Compound: Cc1c(N)cccc1-c1ccnc(Nc2ccc3c(c2)N(C(C)C)[C@H](C)C(=O)N3C)n1

pIC50 [2]: 7.33 | pIC50 [3]: 6.30
Compound: COc1cc(F)ccc1-c1ccnc(Nc2ccc3c(c2)N(C(C)C)[C@H](C)C(=O)N3C)n1

pIC50 [2]: 7.10 | pIC50 [3]: 7.12
Compound: CC(C)N1c2cc(Nc3nccc(-c4cccc5cnccc45)n3)ccc2N(C)C(=O)[C@H]1C

inhibition [6]: 1% | pIC50 [3]: 6.57 | inhibition [10]: 1.5%
Compound: Cc1ccccc1-c1ccnc(Nc2ccc3c(c2)N(C(C)C)[C@H](C)C(=O)N3C)n1

pIC50 [2]: 7.17 | pIC50 [3]: 7.57
Compound: CC(C)N1c2cc(Nc3nccc(-c4cccc5c4CCCN5)n3)ccc2N(C)C(=O)[C@H]1C

pIC50 [2]: 6.71 | pIC50 [3]: 6.12
Compound: Cc1cccc(-c2ccnc(Nc3ccc4c(c3)N(C(C)C)[C@H](C)C(=O)N4C)n2)c1

inhibition [4]: -4.1% | inhibition [5]: 14.2% | inhibition [6]: 0.7% | inhibition [7]: 0.7% | pIC50 [3]: 7.11 | inhibition [8]: 2.7% | inhibition [9]: -6.1% | inhibition [10]: 2.2% | inhibition [11]: -1%
Compound: CC(C)N1c2cc(Nc3cccc(-c4ccncc4)c3)ccc2N(C)C(=O)[C@H]1C

pIC50 [12]: 7.77
Compound: CCOc1cc(C2CCN(C)CC2)ccc1Nc1ncc2c(n1)N(Cc1cc(C)cs1)[C@H](CC)C(=O)N2C

pIC50 [2]: 7.50 | pIC50 [3]: 6.27
Compound: COc1ccc(-c2ccnc(Nc3ccc4c(c3)N(C(C)C)[C@H](C)C(=O)N4C)n2)cc1

inhibition [4]: -2.6% | inhibition [5]: -0.8% | inhibition [6]: 3.8% | inhibition [7]: -0.1% | pIC50 [3]: 6.09 | inhibition [8]: -1.4% | inhibition [9]: 1.1% | inhibition [10]: -3% | inhibition [11]: 3%
Compound: COc1ccccc1-c1cccc(Nc2ccc3c(c2)N(C(C)C)[C@H](C)C(=O)N3C)c1

pIC50 [2]: 6.77 | inhibition [13]: 13%
Compound: CC(C)N1c2cc(Nc3nccc(-c4cccc(NC5CCCCC5)c4)n3)ccc2N(C)C(=O)[C@H]1C

inhibition [4]: -4.8% | inhibition [5]: -1.5% | inhibition [6]: 1.3% | inhibition [7]: 0.9% | pIC50 [3]: 6.45 | inhibition [8]: 1.8% | inhibition [9]: -3.4% | inhibition [10]: -6.1% | inhibition [11]: 6.1%
Compound: CC(C)N1c2cc(Nc3cccc(-c4ccccc4)c3)ccc2N(C)C(=O)[C@H]1C

pIC50 [2]: 7.31 | pIC50 [3]: 6.32
Compound: CC(C)N1c2cc(Nc3nccc(-c4ccc(N)cc4)n3)ccc2N(C)C(=O)[C@H]1C

inhibition [6]: 58.6% | pIC50 [3]: 6.48 | inhibition [10]: 7.6%
Compound: CC(C)N1c2cc(Nc3nccc(-c4c[nH]c5ccccc45)n3)ccc2N(C)C(=O)[C@H]1C

inhibition [4]: 14.1% | inhibition [5]: 54.4% | inhibition [6]: 71.8% | inhibition [7]: 2.8% | pIC50 [3]: 6.79 | inhibition [8]: -0.8% | inhibition [9]: 8.7% | inhibition [10]: 25.2% | inhibition [11]: 63.1%
Compound: CC(C)N1c2cc(Nc3nccc(-c4cccc(C#N)c4)n3)ccc2N(C)C(=O)[C@H]1C

inhibition [14]: Dose-dependent effect | inhibition [15]: Dose-dependent effect
Compound: COc1cc(F)ccc1-c1ncnc(Nc2cccc(C[S@](C)(=N)=O)c2)n1

inhibition [1]: 37.7%
Compound: Cc1noc(C)c1-c1cccc(Nc2nccc(-c3ccncc3)n2)c1

pIC50 [2]: 7.41 | pIC50 [3]: 6.60
Compound: CC(C)N1c2cc(Nc3nccc(-c4ccccc4N)n3)ccc2N(C)C(=O)[C@H]1C

inhibition [6]: 47.8% | inhibition [10]: 8.8%
Compound: CC(C)N1c2cc(Nc3nccc(-c4cccc(Nc5ccccc5)c4)n3)ccc2N(C)C(=O)[C@H]1C

inhibition [4]: 37.5% | inhibition [5]: 43.7% | inhibition [6]: 98% | inhibition [7]: 7.7% | pIC50 [3]: 7.08 | inhibition [8]: 0.2% | inhibition [9]: 4% | inhibition [10]: 94.5% | inhibition [11]: 82.4%
Compound: CC(C)N1c2cc(Nc3nccc(-c4ccncc4)n3)ccc2N(C)C(=O)[C@H]1C

pIC50 [2]: 6.91 | inhibition [13]: 11%
Compound: CC(C)N1c2cc(Nc3nccc(-c4cccc(NC5CCCC5)c4)n3)ccc2N(C)C(=O)[C@H]1C
